Laboratory results published in ChEMBL document CHEMBL3817773, “Antibacterial activities of fluorescent nano assembled triphenylamine phosphonium ionic liquids” (Bioorg Med Chem Lett, 2016).
Active and inactive are the calls of the source. The calls are words filed in the database; no cut-off is given here.

Key:
[1] = test system: Klebsiella pneumoniae; assay: Antimicrobial activity against Klebsiella pneumoniae CIP 82.91 after 18 to 20 hrs by broth dilution method; type: functional
Outline: (§1)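 MICs measured against a panel of ESKAPE-representative strains, including S. aureus SA1199, at concentrations up to 64 mg/L.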

[2] = test system: Staphylococcus aureus; assay: Antimicrobial activity against Staphylococcus aureus CIP 76.25 after 18 to 20 hrs by broth dilution method; type: functional; outline: as §1
[3] = test system: Enterococcus faecium; assay: Antimicrobial activity against Enterococcus faecium DSMZ 20477 after 18 to 20 hrs by broth dilution method; type: functional; outline: as §1
[4] = test system: Acinetobacter baumannii; assay: Antimicrobial activity against Acinetobacter baumannii ATCC 19606 after 18 to 20 hrs by broth dilution method; type: functional; outline: as §1
[5] = test system: Pseudomonas aeruginosa; assay: Antimicrobial activity against Pseudomonas aeruginosa CIP 100720 after 18 to 20 hrs by broth dilution method; type: functional; outline: as §1
[6] = test system: Klebsiella aerogenes; assay: Antimicrobial activity against Enterobacter aerogenes ATCC 13048 after 18 to 20 hrs by broth dilution method; type: functional; outline: as §1
[7] = test system: Escherichia coli; assay: Antimicrobial activity against Escherichia coli CIP 54.8 after 18 to 20 hrs by broth dilution method; type: functional; outline: as §1
[8] = test system: Staphylococcus aureus; assay: Antimicrobial activity against Staphylococcus aureus SA1199 after 18 to 20 hrs by broth dilution method; type: functional; outline: as §1
[9] = test system: Staphylococcus aureus; assay: Antimicrobial activity against multi-drug resistant Staphylococcus aureus SA1199B overexpressing NorA after 18 to 20 hrs by broth dilution method; type: functional
Outline: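 MIC read against the NorA-overproducing S. aureus SA1199B, tested alongside its isogenic parent strain SA1199. Compounds were tested at concentrations up to 64 mg/L.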

[10] = test system: HepG2; assay: Cytotoxicity against human HepG2 cells assessed as reduction in cell viability after 24 hrs by WST1 assay; type: cell-based; settings: HepG2, 24 h
[11] = test system: Staphylococcus aureus; assay: Bactericidal activity against Staphylococcus aureus CIP 76.25 assessed as log reduction in bacterial count at 2 mg/L after 30 mins by time kill assay relative to control; type: functional
Outline: (§2)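 Time-kill assay on S. aureus CIP 7625 exposed to 2 mg/L, with untreated control in parallel. Viability was followed by CFU counts over time, and log10 CFU/mL reduction was read at 30 min and 2 h of incubation.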

[12] = test system: Staphylococcus aureus; assay: Bactericidal activity against Staphylococcus aureus CIP 76.25 assessed as log reduction in bacterial count at 2 mg/L after 2 hrs by time kill assay relative to control; type: functional; outline: as §2
[13] = test system: Staphylococcus aureus; assay: Drug uptake in Staphylococcus aureus CIP 76.25 at 2 mg/L after 1.7 to 35 sec by fluorescence microscopic analysis; type: ADME, organism-based; settings: in vivo
Outline: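 Uptake was tracked through the intrinsic fluorescence of the triphenylamine moiety, using fluorescence microscopy of bacteria during incubation to follow accumulation kinetics over seconds.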

[14] = test system: Staphylococcus aureus; assay: Drug uptake in Staphylococcus aureus CIP 76.25 at 2 mg/L after 1.7 to 35 sec by phase contrast microscopic analysis; type: ADME, organism-based; settings: in vivo
[15] = test system: Staphylococcus aureus; assay: Growth inhibition of Staphylococcus aureus CIP 76.25 at 2 mg/L by time kill assay relative to control; type: functional, organism-based
Outline: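 S. aureus CIP 7625 proliferation was followed by absorbance at 600 nm, with or without 2 mg/L, against an untreated control curve.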

[16] = test system: Staphylococcus aureus; assay: Inhibition of metabolic activity in Staphylococcus aureus CIP 76.25 assessed as inhibition of resazurin reduction to resorufin at 2 mg/L treated for 15 mins measured over 2 to 6 hrs by CellTiter-Blue assay; type: functional, organism-based
Outline: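 S. aureus CIP 7625 was treated 15 min with 2 mg/L, then metabolic activity was monitored as the rate of resazurin reduction to resorufin, compared with the untreated control.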

SMILES: CCCC[P+](CCCC)(CCCC)CCCCCCOCc1ccc(N(c2ccccc2)c2ccccc2)cc1.[I-]
- MIC [1]: 16 µg/mL
- MIC [2]: 1 µg/mL
- MIC [3]: 2 µg/mL
- MIC [4]: 16 µg/mL
- MIC [5]: 32 µg/mL
- MIC [6]: 32 µg/mL
- MIC [7]: 16 µg/mL
- MIC [8]: 1 µg/mL
- MIC [9]: 1 µg/mL
- IC50 [10]: < 0.124 µg/mL

SMILES: CCCCCC[P+](CCCC)(CCCC)CCCC.[Cl-]
- MIC [1]: > 64 µg/mL
- MIC [2]: > 64 µg/mL
- MIC [3]: > 64 µg/mL
- MIC [4]: > 64 µg/mL
- MIC [5]: > 64 µg/mL
- MIC [6]: > 64 µg/mL
- MIC [7]: > 64 µg/mL
- MIC [8]: > 64 µg/mL
- MIC [9]: > 64 µg/mL
- IC50 [10]: 5.42 µg/mL

SMILES: c1ccc(N(c2ccccc2)c2ccccc2)cc1
- MIC [1]: > 64 µg/mL
- MIC [2]: > 64 µg/mL
- MIC [3]: > 64 µg/mL
- MIC [4]: > 64 µg/mL
- MIC [5]: > 64 µg/mL
- MIC [6]: > 64 µg/mL
- MIC [7]: > 64 µg/mL
- MIC [8]: > 64 µg/mL
- MIC [9]: > 64 µg/mL
- IC50 [10]: < 0.124 µg/mL

SMILES: CCCCCC[P+](CCCC)(CCCC)CCCC.[I-]
- MIC [1]: > 64 µg/mL
- MIC [2]: > 64 µg/mL
- MIC [3]: > 64 µg/mL
- MIC [4]: > 64 µg/mL
- MIC [5]: > 64 µg/mL
- MIC [6]: > 64 µg/mL
- MIC [7]: > 64 µg/mL
- MIC [8]: > 64 µg/mL
- MIC [9]: > 64 µg/mL
- IC50 [10]: 0.189 µg/mL

SMILES: CCCC[P+](CCCC)(CCCC)CCCCCCOCc1ccc(N(c2ccccc2)c2ccccc2)cc1.[Br-]
- MIC [1]: 8 µg/mL
- MIC [2]: 0.5 µg/mL
- MIC [3]: 1 µg/mL
- MIC [4]: 16 µg/mL
- MIC [5]: > 64 µg/mL
- MIC [6]: 32 µg/mL
- MIC [7]: 16 µg/mL
- MIC [8]: 0.5 µg/mL
- MIC [9]: 0.5 µg/mL
- Activity [11]: >3 log10CFU/ml
- Activity [12]: >4 log10CFU/ml
- Drug uptake [13]: Active
- IC50 [10]: < 0.124 µg/mL
- Drug uptake [14]: Active

SMILES: CCCC[P+](CCCC)(CCCC)CCCCCCOCc1ccc(N(c2ccccc2)c2ccccc2)cc1.[Cl-]
- MIC [1]: 16 µg/mL
- MIC [2]: 1 µg/mL
- MIC [3]: 1 µg/mL
- MIC [4]: 16 µg/mL
- MIC [5]: 32 µg/mL
- MIC [6]: 16 µg/mL
- MIC [7]: 16 µg/mL
- MIC [8]: 0.5 µg/mL
- MIC [9]: 0.5 µg/mL
- IC50 [10]: < 0.124 µg/mL

SMILES: CCCC[P+](CCCC)(CCCC)CCCCCCOC.[Br-]
- MIC [1]: > 64 µg/mL
- MIC [2]: > 64 µg/mL
- MIC [3]: > 64 µg/mL
- MIC [4]: > 64 µg/mL
- MIC [5]: > 64 µg/mL
- MIC [6]: > 64 µg/mL
- MIC [7]: > 64 µg/mL
- MIC [8]: > 64 µg/mL
- MIC [9]: > 64 µg/mL
- IC50 [10]: 0.712 µg/mL

SMILES: CCCCCC[P+](CCCC)(CCCC)CCCC.[Br-]
- MIC [1]: > 64 µg/mL
- MIC [2]: > 64 µg/mL
- MIC [3]: > 64 µg/mL
- MIC [4]: > 64 µg/mL
- MIC [5]: > 64 µg/mL
- MIC [6]: > 64 µg/mL
- MIC [7]: > 64 µg/mL
- MIC [8]: > 64 µg/mL
- MIC [9]: > 64 µg/mL
- IC50 [10]: < 0.124 µg/mL

SMILES: CCCC[P+](CCCC)(CCCC)CCCCCCOCc1ccc(N(c2ccccc2)c2ccccc2)cc1
- growth inhibition (GI) [15]: Active
- inhibition [16]: Active
